# From PubChem
# procasp7 counter: activates human procaspase-7, counter-screen for procaspase-3 activators | recombinant procaspase-7, Ac-DEVD-pNA absorbance 405 nm; D23A/D198A/D206A triple mutant, cannot self-cleave; scale: DMSO 0, 5 µM enzyme 100 | activation, % at 8.5 µM | hit rate 0.093% among 330,000 | AID 463210;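 active = percent activation above the screen-wide mean plus 3 SD, cut at about 25% in these data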
#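 Detection: p-Nitroaniline absorbance at 405 nm, read at 0 and 120 min; system: Uncleavable procaspase-7 mutant enzyme; evaluation: % activation from two-timepoint absorbance difference, scaled to controls; times: 1 h enzyme–compound preincubation and 2 h substrate reaction, both 25 °C; buffer or medium: Zinc-free HEPES pH 7.4 with 300 mM NaCl, 0.01% Triton X-100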
# CHT PAM: human CHT allosteric activation; Q9GZV3; CHT-expressing cells, membrane potential dye, choline EC20; hits give high values; LV-AA mutant CHT in HEK293 cells; B-score at 10 µM; hit rate 0.49% among 310,000; AID 488977;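 active = initial fluorescence not abnormally high and integrated response B-score, plate-corrected, over 3 SD above library mean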
# proCasp3 act: procaspase-3 (human) activation | P42574 | recombinant procaspase-3 D3A, Ac-DEVD-pNA absorbance 405 nm | activation, % at 8.5 µM | hit rate 0.11% among 330,000 | AID 463141;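 active = activation above the mean of all tested compounds plus 3 SD, cut at about 21% in these data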;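 note: 0% = DMSO alone and 100% = DMSO wells spiked with extra 5 µM PC-3 D3A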
# Target sequence (P42574 whole entry D9A/D28A/D175A): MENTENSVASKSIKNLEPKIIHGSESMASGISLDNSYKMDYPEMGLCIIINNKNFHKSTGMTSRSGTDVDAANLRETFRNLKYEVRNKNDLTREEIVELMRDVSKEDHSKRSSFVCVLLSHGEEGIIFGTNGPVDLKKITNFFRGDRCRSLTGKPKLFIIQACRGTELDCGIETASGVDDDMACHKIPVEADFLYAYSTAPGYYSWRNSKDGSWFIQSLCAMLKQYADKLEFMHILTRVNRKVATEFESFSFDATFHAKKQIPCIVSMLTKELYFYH
#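 Technique: 405 nm absorbance of p-nitroaniline, reads at 0 and 120 min; Test system: Procaspase-3 D3A mutant; Incubation: 1 h enzyme-compound preincubation, then 2 h substrate reaction, 25 °C; Repeats: singlicate, each compound tested once; Benchmarks: low control DMSO wells, high control DMSO plus 5 µM PC-3 D3A.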
# CHT inh: inhibits the human high affinity choline transporter | Q9GZV3 | CHT-expressing cells, membrane potential dye, choline response; hits give low values | B-score at 10 µM | hit rate 0.86% among 310,000;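 active = B-score over 3 SD under the library average, and starting fluorescence ratio not unusually high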;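 note: choline stimulus applied at its EC90 after an EC20 pre-addition; B-score computed on integrated fluorescence ratio after choline addition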
# CHT act confirm: human CHT activation, confirmatory screen; shares compounds with CHT PAM; CHT-expressing cells, membrane potential dye fluorescence (FDSS); % of choline EC20–EC90 response window; HEK293 expressing CHT LV-AA mutant; choline added at its EC20; activation, % at 10 µM; hit rate 91% among 2,500; AID 504833;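 active = primary screen active, with duplicate mean activation above negative control mean plus 3 SD, cut at about 11% in these data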
# HEK293 MP dye: counter-screen for CHT activators: effect in parental HEK293 cells; shares compounds with CHT PAM; membrane potential dye fluorescence (FDSS); measured after EC20 choline addition; ratio readout change at 10 µM, hits read low; hit rate 62% among 2,500;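 active = duplicate-averaged ratio beyond 3 SD from buffer wells, up or down, though filed actives are nearly all decreases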
# * hit, by the source's call; i = inactive; nt = no result shown. Shown are actives, neighbours in structure and some others; about 1.3% of the full set was active somewhere.
SMILES,procasp7 counter,CHT PAM,proCasp3 act,CHT inh,CHT act confirm,HEK293 MP dye
O=C(NCc1ccc(Cl)cc1)c1ccc(CNc2c(N3CCOCC3)c(=O)c2=O)cc1,-3.2,i,5.0,i,nt,nt
Cc1cccc(-c2nnc(SCC#N)n2-c2ccccc2)c1,-6.8,i,5.5,i,nt,nt
Cc1ccc(S(=O)(=O)N2CCN(C(=O)CN3CCOCC3)C2c2ccccc2)cc1 (stereo not given),13.3,8.05*,-3.2,i,-4.2,i
Clc1ccc(-c2c[n+](Cc3cccc(Cl)c3)c3n2CCC3)cc1,9.5,8.14*,7.2,i,69.4*,-53.7*
Cc1cc(N2CCC(C)CC2)nc2cccc(O)c12,6.7,6.78*,-6.4,i,17.8*,-54.1*
CN1C(=O)c2c(sc3c2CC(C)(C)SC3)N2CCN=C12,3.2,14.6*,4.7,i,60.4*,-55.1*
CCCCN(C(=O)C1CC(=O)N(Cc2ccc(C)cc2)C1)c1c(N)n(CCCC)c(=O)[nH]c1=O (stereo not given),7.5,i,12.7,i,nt,nt
Cc1ccccc1N1CCN(C2CCCN(C(=O)c3csc(C(C)C)n3)C2)CC1 (stereo not given),-9.7,i,0.6,i,nt,nt
Cc1[nH]c2ccc3ncccc3c2c1C,2.9,6.8*,-1.2,i,30.2*,-65.5*
CCc1ccc(CNC(=O)C2CCN(S(=O)(=O)N3CCCC3)CC2)cc1,2.6,i,2.2,i,nt,nt
O=C(NC1CCCC1)C(c1ccncc1)N(Cc1ccccc1)C(=O)c1ccc(-c2ccccc2)[nH]1 (stereo not given),-9.9,i,-1.0,i,nt,nt
COc1ccc(C(=O)NNC(=S)NC(=O)c2ccc(Cl)cc2)cc1,-9.8,i,-0.3,i,nt,nt
Cc1nnc2sc(-c3cccc(NC(=O)c4cccnc4)c3)nn12,-1.1,7.88*,1.2,i,35.0*,-49.3*
CC1CCC(C(C)C)C(OC(=O)C[n+]2cc(-c3ccc(Cl)cc3)n3c2CCCCC3)C1 (stereo not given),-0.8,13.4*,8.1,i,64.4*,i
Cc1ccn2cc(C34CC5CC(CC(C5)C3)C4)nc2c1,3.2,8.94*,-5.1,i,17.5*,i
CC(=O)c1ccc(OCCCCOc2ccc(C(C)=O)cc2)cc1,-16.1,i,7.7,i,nt,nt
CCCCCCCN1C(N(C)C)=NC[C@@H]1Cc1ccccc1,-15.5,6.83*,-6.1,i,25.3*,i
COc1cccc(CNC(=O)CCCC(=O)NC(C)CCc2ccccc2)c1 (stereo not given),-7.0,i,7.3,i,nt,nt
CN(C)CCNc1nc2c(c(=O)[nH]c(=O)n2C)n1CC(O)COc1ccc(Cl)cc1Cl (stereo not given),5.8,8.89*,1.8,i,50.8*,-45.2*
O=C(O)c1ccc(-c2nc(-c3ccccc3)c(-c3cccs3)[nH]2)cc1,6.5,i,-3.4,i,nt,nt
O=C(Nc1ccc2c(c1)OCO2)NC1(C(F)(F)F)Oc2ccccc2O1,-11.1,i,-11.9,i,nt,nt
O=C1c2cccc3cccc(c23)C(=O)N1CC1CCN(CC(O)COCc2ccc3c(c2)OCO3)CC1 (stereo not given),-5.0,i,-5.4,i,38.3*,-55.9*
O=[N+]([O-])c1cccc(/C=N/Nc2nccnc2Cl)c1,-6.2,6.24*,6.7,i,40.7*,-37.2*
O=C(c1cccc(C(F)(F)F)c1)C1CCCN(Cc2cccn2-c2ncccn2)C1 (stereo not given),4.6,9.23*,-2.0,i,24.9*,i
COc1ccc(C2=NN(C(=O)COC(=O)c3ccc(NC(=O)CC#N)cc3)C(c3ccco3)C2)cc1 (stereo not given),-4.4,nt,1.1,nt,nt,nt
Cc1nnc2n(-c3ccccc3)c(=O)c3c4c(sc3n12)CCCC4,-6.0,6.46*,7.9,i,26.1*,-40.3*
COC(=O)c1ccc2c(c1)C(C)(C)C(/C=C/c1ccc(OC)c(OC)c1OC)=[N+]2C,-15.4,6.48*,-14.5,i,59.4*,-64.9*
N#Cc1c(=O)c2nc(NCc3ccccc3)ncc2n2ccccc12,-2.8,i,-8.9,i,24.2*,-39.9*
